Assay results as given in publication PMC3920694 (Iranian Journal of Pharmaceutical Research : IJPR, 2013).
Where two headings read alike, the source gives them in different places.

Key:
[1] = test system: HT29 (Human colon carcinoma); assay: LDH assay cytotoxicity, HT29; assay type: cell-based; settings: HT-29, read-out: IC50 HT29
[2] = test system: HL60 (Human promylocyteic leukemia); assay: LDH assay cytotoxicity, HL60; assay type: cell-based; settings: HL-60, read-out: IC50 HL60
[3] = test system: Jurkat (Human Acute T-cell leukemia); assay: cells; assay type: cell-based; settings: read-out: IC50 Jurkat
[4] = test system: K562 (Human chronic myelogenom leukemia); assay: LDH assay cytotoxicity, K562; assay type: cell-based; settings: K562, read-out: IC50 K562
[5] = test system: HUVEC (Human umbilical vein endothelial cell); assay: LDH assay cytotoxicity, HUVEC; assay type: cell-based; settings: read-out: IC50 HUVEC
[6] = test system: Hela (Human cervix carcinoma); assay: LDH assay cytotoxicity, Hela; assay type: cell-based; settings: read-out: IC50 Hela
[7] = test system: HepG2 (Human hepatocyte cancer cell line); assay: LDH assay cytotoxicity, HepG2; assay type: cell-based; settings: HepG2, read-out: IC50 HepG2
[8] = test system: PC3 (Human prostate adenocarcinoma); assay: LDH assay cytotoxicity, PC3; assay type: cell-based
[9] = test system: leukemia cell lines (HL60, K562 and Jurkat); assay: Trypan blue exclusion, leukemia cell lines; assay type: cell-based, Human; settings: 48 h; compared with structural isomer A; Figures 7-9
[10] = test system: MCF7 (Human breast adenocarcinoma); assay: LDH assay cytotoxicity, MCF7; assay type: cell-based
[11] = test system: cancer cell lines (PC3, HT29, Hela, HL60, Jurkat, K562, MCF7, HepG2); assay: LDH assay cytotoxicity, span over the eight cancer cell lines; assay type: cell-based; settings: Homo sapiens, read-out: IC50 on cancer cell lines (range over the eight lines)
Outline: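 Cells grown in DMEM with 10% FBS and penicillin/streptomycin at 37°C, 5% CO2. Test compound at 1, 5, 10, 25, 50 and 100 μM for 24 and 48 h. Medium transferred and mixed with LDH reagent plus catalyst (1:45), 30 min in the dark at room temperature. Absorbance read at 490 nm with 630 nm background subtraction. Cell-free medium served as negative control.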

[12] = test system: PC3 (Human prostate adenocarcinoma); assay: Trypan blue exclusion, PC3; assay type: cell-based; settings: 48 h; Figure 4
Outline: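 Cells kept in DMEM with 10% FBS and antibiotics at 37°C, 5% CO2. About 0.75 × 10^5 cells/mL were seeded in 6-well plates and exposed to test compound at several concentrations for 48 h. Cells were then collected, resuspended in 0.4% trypan blue, and unstained cells counted by inverted microscopy. Percent viability was expressed relative to a temozolomide reference control.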

[13] = Homo sapiens, read-out: IC50 PC3, LDH assay, incubation 24 and 48 h described

For `O=[N+]([O-])c1ccc(N=NNc2cccc(O)c2)cc1` [A, 1-(4-nitrophenyl)-3-(3-hydroxyphenyl)triazene], the IC50 [1] was 2.82 ± 0.49 µM, the IC50 [2] was 2.3 ± 0.51 µM and the IC50 [3] was 1.2 ± 0.4 µM. For the same molecule, the IC50 [4] was 2.1 ± 0.7 µM, the IC50 [5] was 4.4 ± 1.31 µM and the IC50 [6] was 8.87 ± 2.1 µM. The IC50 [7] was 1.12 ± 0.3 µM and the IC50 [8, 13] was 1.24 ± 0.2 µM.

`O=[N+]([O-])c1ccc(N=NNc2ccccc2O)cc1` [B, 1-(4-nitrophenyl)-3-(2-hydroxyphenyl)triazene] showed an IC50 [1] of 3.37 ± 1.65 µM, an IC50 [2] of 1.36 ± 0.34 µM and an IC50 [3] of 1.05 ± 0.98 µM. For the same molecule, the IC50 [4] was 1.13 ± 0.67 µM, the IC50 [5] was 3.22 ± 1.1 µM and the IC50 [6] was 4.2 ± 1.4 µM. For the same molecule, the IC50 [7] was 1.89 ± 0.78 µM, the IC50 [8, 13] was 3.29 ± 1.3 µM and the “effectiveness on leukemia cell lines (HL60, K562 and Jurkat) by trypan blue exclusion” value [9] was “more effective”.

With `CCOc1ccccc1N=NNc1ccccc1OCC` [C, 1,3-bis(2-ethoxyphenyl)triazene] the IC50 ([10]; read-out: IC50 MCF7, LDH assay, incubation 24 and 48 h described) was 0.59 ± 0.12 µM, the IC50 [1] was 2.55 ± 1.33 µM and the IC50 [2] was 2.62 ± 0.96 µM. The IC50 [3] was 1.69 ± 1.02 µM, the IC50 [11] was 0.56 to 3.33 µM and the “cytotoxic activity on PC3 by trypan blue exclusion” value [12] was “high”. The IC50 [4] was 1.66 ± 0.8 µM, the IC50 [5] was 12.6 ± 2.8 µM and the IC50 [6] was 2.54 ± 1.2 µM. The IC50 [7] was 3.33 ± 1.3 µM, the IC50 [8, 13] was 0.59 µM and the IC50 ([8]; read-out: IC50 PC3, LDH assay, incubation 24 and 48 h described) was 0.56 ± 0.2 µM.

`N#Cc1ccccc1N=NNc1ccccc1C#N` [D, 1,3-bis (2-cyanophenyl) triazene] showed an IC50 [1] of 2.03 ± 1.05 µM, an IC50 [2] of 1.34 ± 0.44 µM and an IC50 [3] of 1.44 ± 0.71 µM. It also gave an IC50 [4] of 1.04 ± 0.38 µM, an IC50 [5] of 1.14 ± 0.4 µM and an IC50 [6] of 2.39 ± 1.35 µM. It also gave an IC50 [7] of 1.49 ± 0.42 µM and an IC50 [8, 13] of 1.04 ± 0.11 µM.

With `O=[N+]([O-])c1ccc(N=NNCCO)cc1` [E, 1-(4-nitrophenyl)-3-(2-hydroxyethyl)triazene] the IC50 [1] was 8.25 ± 2.2 µM, the IC50 [2] was 2.81 ± 0.99 µM and the IC50 [3] was 4.5 ± 1.67 µM. The IC50 [11] was 3 to 15.5 µM, the IC50 [4] was 9.87 ± 2.08 µM and the IC50 [5] was 5.05 ± 1.8 µM. The IC50 [6] was 15.5 ± 3.01 µM, the IC50 [7] was 4.2 ± 1.2 µM and the IC50 [8, 13] was 3 ± 1.01 µM.

For `COc1ccccc1N=NNc1ccccc1OC` [F, 1,3-Bis(2-methoxyphenyl)triazene], the IC50 [1] was 2.26 ± 1.52 µM, the IC50 [2] was 1.3 ± 0.5 µM and the IC50 [3] was 1.61 ± 0.9 µM. For the same molecule, the IC50 [4] was 1.66 ± 0.49 µM, the IC50 [5] was 4.59 ± 1.76 µM and the IC50 [6] was 6.85 ± 2.8 µM. For the same molecule, the IC50 [7] was 1.45 ± 0.65 µM and the IC50 [8, 13] was 7 ± 2.2 µM.

`c1ccc(N=NNc2ccccc2)cc1` [G, 1,3-diphenyltriazene] gave an IC50 ([10]; Homo sapiens, MCF7, read-out: IC50 MCF7) of 1.57 ± 0.34 µM, an IC50 [1] of 9.4 ± 2.3 µM and an IC50 [2] of 3.4 ± 1.96 µM. It also gave an IC50 [3] of 5.53 ± 1.44 µM, an IC50 [4] of 6.33 ± 2.41 µM and an IC50 [5] of 7.43 ± 2.1 µM. It also gave an IC50 [6] of 4.88 ± 1.5 µM, an IC50 [7] of 3.94 ± 1.45 µM and an IC50 ([8]; Homo sapiens, read-out: IC50 PC3) of 4.13 ± 1.8 µM.

`Cn1nnc2c(C(N)=O)ncn2c1=O` [TMZ, Temozolomide, reference compound] was tested, and the IC50 [1] was 17.2 ± 3.2 µM, the IC50 [2] was 3.54 ± 1.56 µM and the IC50 [3] was 2.07 ± 1.34 µM. For the same molecule, the IC50 [4] was 3.82 ± 1.6 µM, the IC50 [5] was 4.85 ± 1.78 µM and the IC50 [6] was 8.88 ± 2.2 µM. The IC50 [7] was 2.59 ± 1.3 µM and the IC50 [8, 13] was 1.39 ± 0.69 µM.
